Data reported in ChEMBL document CHEMBL1122744, “2-Chloroethyl (methylsulfonyl)methanesulfonate and related (methylsulfonyl)methanesulfonates. Antineoplastic activity in vivo” (J Med Chem, 1984).

Key:
[1] = Ratio of median survival times for non-survivors at dose 33 mg/kg in exp2; assay type: functional
[2] = tested on: Mus musculus; experiment: Median survival time of the untreated control groups, in which there are no 30-day survivors at dose 15 mg/kg in exp3; assay type: functional
[3] = tested on: Mus musculus; experiment: Change in weight by day 5, obtained by subtracting treated groups of animals minus control groups of animals at dose 200 mg/kg in exp1.; assay type: functional
Procedure, shortened: (§1)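 Mice were inoculated ip with 10^6 P388 leukemia cells on day 0 and weighed 19–22 g that day. Compound was given ip once daily on days 1–5, within about 5 min of preparing the solution or suspension, to groups of six (occasionally five). Thirty inoculated untreated mice served as controls. The value is the average weight change of treated mice minus that of controls on day 5.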

[4] = tested on: Mus musculus; experiment: Median survival time of the untreated control groups, in which there are no 30-day survivors at dose 22 mg/kg in exp6; assay type: functional
[5] = Ratio of number of 60-day survivors to the total treated mice at dose 50 mg/kg in exp2; 0/5; assay type: functional
[6] = tested on: Mus musculus; experiment: Mortality by day 5 expressed as number of mice died to the total treated at dose 33 mg/kg in exp3; 0/5; assay type: ADME, organism-based; parameters: dose 33 mg/kg; conditions: in vivo
[7] = tested on: Mus musculus; experiment: Mortality by day 5 expressed as number of mice died to the total treated at dose 33 mg/kg in exp6; 0/6; assay type: ADME, organism-based; parameters: dose 33 mg/kg; conditions: in vivo
[8] = tested on: Mus musculus; experiment: Change in weight by day 5, obtained by subtracting treated groups of animals minus control groups of animals at dose 33 mg/kg in exp6; assay type: functional; procedure, shortened: as §1
[9] = tested on: Mus musculus; experiment: Median survival time of the untreated control groups, in which there are no 30-day survivors at dose 100 mg/kg in exp1; assay type: functional
[10] = tested on: Mus musculus; experiment: Median survival time of the untreated control groups, in which there are no 30-day survivors at dose 33 mg/kg in exp7; assay type: functional
[11] = Ratio of median survival times for non-survivors at dose 22 mg/kg in exp7; assay type: functional
[12] = tested on: Mus musculus; experiment: Mortality by day 5 expressed as number of mice died to the total treated at dose 50 mg/kg in exp8; 0/6; assay type: ADME, organism-based; parameters: dose 50 mg/kg; conditions: in vivo
[13] = tested on: Mus musculus; experiment: Change in weight by day 5, obtained by subtracting treated groups of animals minus control groups of animals at dose 33 mg/kg in exp7; assay type: functional; procedure, shortened: as §1
[14] = tested on: Mus musculus; experiment: Change in weight by day 5, obtained by subtracting treated groups of animals minus control groups of animals at dose 50 mg/kg in exp7; assay type: functional; procedure, shortened: as §1
[15] = Ratio of median survival times for non-survivors at dose 50 mg/kg in exp5; assay type: functional
[16] = tested on: Mus musculus; experiment: Median survival time of the untreated control groups, in which there are no 30-day survivors at dose 50 mg/kg in exp6; assay type: functional
[17] = tested on: Mus musculus; experiment: Median survival time of the untreated control groups, in which there are no 30-day survivors at dose 33 mg/kg in exp4; assay type: functional
[18] = tested on: Mus musculus; experiment: Change in weight by day 5, obtained by subtracting treated groups of animals minus control groups of animals at dose 100 mg/kg in exp8; assay type: functional; procedure, shortened: as §1
[19] = tested on: Mus musculus; experiment: Mortality by day 5 expressed as number of mice died to the total treated at dose 50 mg/kg in exp6; 0/6; assay type: ADME, organism-based; parameters: dose 50 mg/kg; conditions: in vivo
[20] = tested on: Mus musculus; experiment: Change in weight by day 5, obtained by subtracting treated groups of animals minus control groups of animals at dose 50 mg/kg in exp6; assay type: functional; procedure, shortened: as §1
[21] = tested on: Mus musculus; experiment: Mortality by day 5 expressed as number of mice died to the total treated at dose 100 mg/kg in exp2; 1/5; assay type: ADME, organism-based; parameters: dose 100 mg/kg; conditions: in vivo
[22] = Ratio of median survival times for non-survivors at dose 15 mg/kg in exp3; assay type: functional
Procedure, shortened: (§2)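 Mice were inoculated ip with 10^6 P388 leukemia cells on day 0. Groups of six (occasionally five) were dosed ip qd on days 1–5 with fresh suspensions; 30 mice served as untreated controls. Deaths were recorded daily up to day 60. T/C% compares the median survival of treated non-survivors (<60 days) with the control median. Medians used grouped data when there were no 30-day survivors, otherwise ungrouped data. t = toxic.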

[23] = Ratio of median survival times for non-survivors at dose 100 mg/kg in exp1; assay type: functional; parameters: unit: %; procedure, shortened: as §2
[24] = Ratio of number of 60-day survivors to the total treated mice at dose 50 mg/kg in exp6; […]; assay type: functional
[25] = tested on: Mus musculus; experiment: Median survival time of the untreated control groups, in which there are no 30-day survivors at dose 22 mg/kg in exp3; assay type: functional
[26] = Ratio of median survival times for non-survivors at dose 22 mg/kg in exp3; assay type: functional; procedure, shortened: as §2
[27] = tested on: Mus musculus; experiment: Median survival time of the treated control groups, in which there are no 30-day survivors at dose 33 mg/kg in exp3; assay type: functional
[28] = tested on: Mus musculus; experiment: Median survival time of the treated control groups, in which there are no 30-day survivors at dose 50 mg/kg in exp8; assay type: functional
[29] = tested on: Mus musculus; experiment: Median survival time of the untreated control groups, in which there are no 30-day survivors at dose 50 mg/kg in exp8; assay type: functional
[30] = tested on: Mus musculus; experiment: Median survival time of the untreated control groups, in which there are no 30-day survivors at dose 33 mg/kg in exp6; assay type: functional
[31] = tested on: Mus musculus; experiment: Mortality by day 5 expressed as number of mice died to the total treated at dose 15 mg/kg in exp4; 0/6; assay type: ADME, organism-based; parameters: dose 15 mg/kg; conditions: in vivo
[32] = tested on: Mus musculus; experiment: Median survival time of the treated control groups, in which there are no 30-day survivors at dose 50 mg/kg in exp2; assay type: functional
[33] = Ratio of median survival times for non-survivors at dose 150 mg/kg in exp2; t= toxic; assay type: ADME, organism-based; parameters: dose 150 mg/kg; conditions: in vivo; procedure, shortened: as §2
[34] = tested on: Mus musculus; experiment: Mortality by day 5 expressed as number of mice died to the total treated at dose 33 mg/kg in exp4; 0/6; assay type: ADME, organism-based; parameters: dose 33 mg/kg; conditions: in vivo
[35] = tested on: Mus musculus; experiment: Median survival time of the untreated control groups, in which there are no 30-day survivors at dose 22 mg/kg in exp5; assay type: functional
[36] = tested on: Mus musculus; experiment: Change in weight by day 5, obtained by subtracting treated groups of animals minus control groups of animals at dose 33 mg/kg in exp2.; assay type: functional; procedure, shortened: as §1
[37] = tested on: Mus musculus; experiment: Mortality by day 5 expressed as number of mice died to the total treated at dose 50 mg/kg in exp1; 0/5; assay type: ADME, organism-based; parameters: dose 50 mg/kg; conditions: in vivo
[38] = tested on: Mus musculus; experiment: Mortality by day 5 expressed as number of mice died to the total treated at dose 200 mg/kg in exp1; 5/6; assay type: ADME, organism-based; parameters: dose 200 mg/kg; conditions: in vivo
[39] = Ratio of number of 30-day survivors to the total treated mice at dose 50 mg/kg in exp2; 2/5; assay type: functional
[40] = Ratio of number of 60-day survivors to the total treated mice at dose 50 mg/kg in exp1; 2/6; assay type: functional
[41] = Ratio of number of 30-day survivors to the total treated mice at dose 50 mg/kg in exp1; 4/6; assay type: functional
[42] = tested on: Mus musculus; experiment: Median survival time of the treated control groups, in which there are no 30-day survivors at dose 100 mg/kg in exp2; assay type: functional
[43] = Number of 30-day survivors at dose 50 mg/kg in exp7*-one death on 6th day, one death on 27th day & four 30 day survivors; 4/6
[44] = tested on: Mus musculus; experiment: Mortality by day 5 expressed as number of mice died to the total treated at dose 22 mg/kg in exp7; 0/6; assay type: ADME, organism-based; parameters: dose 22 mg/kg; conditions: in vivo

For CS(=O)(=O)CS(=O)(=O)OCCCl, the Ratio [1] was 209, the Median survival time [2] was 11.1 and the T-C [3] was -5 g. It also gave a Median survival time [4] of 13, a Ratio [5] of 0 and a Mortality [6] of 0. The Mortality [7] was 0, the Change in weight [8] was -2.1 and the Median survival time [9] was 11.2. For the same molecule, the Median survival time [10] was 10.7, the Ratio [11] was 168 and the Mortality [12] was 0. For the same molecule, the Change in weight [13] was -2.4, the Change in weight [14] was -3 and the Ratio [15] was 225. For the same molecule, the Median survival time [16] was 13, the Median survival time [17] was 10.5 and the Change in weight [18] was -6. For the same molecule, the Mortality [19] was 0, the Change in weight [20] was -3.1 and the Mortality [21] was 1. It also gave a Ratio [22] of 144, a Ratio [23] of 151 and a Ratio [24] of 2. The Median survival time [25] was 11.1, the Ratio [26] was 166 and the Median survival time [27] was 22. It also gave a Median survival time [28] of 30, a Median survival time [29] of 11 and a Median survival time [30] of 13. The Mortality [31] was 0, the Median survival time [32] was 27 and the Ratio [33] was “Toxic”. It also gave a Mortality [34] of 0, a Median survival time [35] of 12 and a Change in weight [36] of -2.5. The Mortality [37] was 0, the Mortality [38] was 5 and the Ratio [39] was 2. The Ratio [40] was 2, the Ratio [41] was 4 and the Median survival time [42] was 22.5. It also gave a 30-day survivors [43] of 4 and a Mortality [44] of 0.
